# This is a sample that favours compounds with a hit; in the whole collection about 3.4% have one here.
# CHRM1 PAM = human CHRM1 positive allosteric modulation | CHO-K1 hM1, Fluo-8 calcium fluorescence, ACh EC20; 0% = ACh EC20, 100% = maximal ACh | activation, % at 3 µM | actives 0.088% (n = 360,000) | AID 588819; in the data active = activation above about 19%, passing the limit was not always enough
# TAAR1 agonist = human TAAR1 agonism; Q96RJ0; CHO RD-HGA16 TAAR1, Fluo-8 calcium fluorescence; vehicle wells 0%, saturating PEA agonist 100%; activation, % at 3 µM; actives 0.99% (n = 360,000); AID 624467;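 active = activation above the mean activation of all test compounds in the run plus 3 SD, cut at about 38% in these data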
# Target sequence (Q96RJ0 whole entry, looked up): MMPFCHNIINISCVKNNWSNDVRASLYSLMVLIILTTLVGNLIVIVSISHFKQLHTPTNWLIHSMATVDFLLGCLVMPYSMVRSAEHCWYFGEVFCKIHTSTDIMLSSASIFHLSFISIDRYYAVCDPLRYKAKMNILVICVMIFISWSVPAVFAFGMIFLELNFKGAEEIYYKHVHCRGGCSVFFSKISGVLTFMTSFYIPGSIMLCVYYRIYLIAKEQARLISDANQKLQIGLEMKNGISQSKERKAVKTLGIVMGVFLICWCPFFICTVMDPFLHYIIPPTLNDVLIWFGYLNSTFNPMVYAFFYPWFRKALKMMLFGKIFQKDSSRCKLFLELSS
#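 Test system: RD-HGA16 (CHO) cells co-expressing Gα16 and hTAAR1; dosing: one-point dosing at 3 µM (nominal); timing: 17-24 h seeding, 75 min 37 °C dye, 30 min RT; signal: kinetic Fluo-8 calcium fluorescence; read-out basis: % activation relative to PEA EC100 response; controls: DMSO and PEA EC100; replicates: n 1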
# CHRM1 antagonist = blocks human M1 muscarinic receptor. P11229. CHO-K1 hM1, Fluo-8 calcium fluorescence, ACh EC80 antagonist. inhibition, % at 3 µM. actives 1.3% (n = 360,000). AID 588852;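 active = percent inhibition above its own plate's cutoff, namely the mean of that plate's compound wells plus 3 SD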;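 also: peak over basal fluorescence ratio during 140 s after agonist addition; 0% = ACh EC80 plus DMSO and 100% = DMSO alone without agonist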
# TAAR1 antag = human TAAR1 antagonism; AID 624466; CHO RD-HGA16 TAAR1, Fluo-8 calcium fluorescence, antagonist; inhibition, % at 3 µM; actives 1.5% (n = 360,000); Q96RJ0;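 active = inhibition above a per-plate cutoff, the mean inhibition of test compounds on that plate plus 3 SD, cut at about 49% in these data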;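 also: 0% = DMSO plus EC80 beta-PEA response and 100% = DMSO alone without agonist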
#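 Material: RD-HGA16 CHO cells with stable hTAAR1 and Gα16; Dosing: single nominal final test compound concentration of 3 µM; Schedule: seeding 17-24 h prior, 75-min 37 °C, 30-min RT dye loading; Detection: kinetic Fluo-8 calcium fluorescence measurement; Measure: % inhibition from peak post-agonist over basal fluorescence ratio; Benchmarks: vehicle and agonist controls.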
# CHRM1 agonist = human M1 muscarinic receptor agonism; actives 0.33% (n = 360,000); P11229; CHO-K1 hM1, Fluo-8 calcium fluorescence, agonist mode; 0% DMSO, 100% acetylcholine EC100; activation, % at 3 µM;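 active = activation above the run's mean compound activation plus 3 SD, cut at about 16% in these data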;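 also: peak over basal fluorescence ratio within a 140 s kinetic read after compound addition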
# An asterisk follows results filed as active; / = not tested or not shown.
SMILES,CHRM1 PAM,TAAR1 agonist,CHRM1 antagonist,TAAR1 antag,CHRM1 agonist
CCCCNc1c(-c2ccc(SC(C)CC)c(OC)c2)nc2ccc(Cl)cn12 (stereo unspecified),-10,0,13,62*,-5
CC(CCc1ccc(O)cc1)NCCC(c1ccccc1)c1ccccc1 (stereo unspecified),-26,36,45*,48,-5
COc1cccc(C(=O)C(=O)N2CCN(C(=O)OCc3ccccc3)CC2)c1,/,1,/,-18,/
CN(C(=O)c1ccc(NC(=O)Cc2cccc(NC(=O)C3CCN(C(=O)CCc4ccccc4)CC3)c2)cc1)C1CC1,/,2,/,-22,/
CC(C)[N+](C)(C)CC#CC(O)(c1ccccc1)c1ccccc1,-25,0,99*,-27,-7
CC1CC(C)CN(C(=O)CCn2c(=O)oc3ccccc32)C1 (stereo unspecified),13,0,-15,3,-3
Cc1[nH]nc2c1C(c1ccccc1)N(Cc1ccccc1)C2=O (stereo unspecified),/,2,/,-6,/
Cc1ccc2c(c1)[C@H]1[C@H](CO2)[C@H](c2ccccc2)[C@]2(C)C(=O)Nc3ccc(F)cc3C(=O)N12,-30,9,66*,-26,-5
O=C1c2ccccc2-c2onc3ccc(N4CCCC4)c1c23,-6,35,20,40,4
COc1ccc(OC)c(-c2csc(NC(=O)Cn3[nH]c(=O)c4ccccc4c3=O)n2)c1,2,4,-2,54*,-4
N#CC1C(=O)c2ccccc2C1c1ccccc1 (stereo unspecified),-1,10,2,67*,-6
CC(C)c1cc(-c2cc(C(=O)NCc3ccccc3)on2)nc(NCC2CC2)n1,6,68*,34*,77*,29*
Cc1cc(C)cc(-n2c(C)cc(C(=O)CSc3nnnn3C)c2C)c1,-7,38*,-20,44,1
CC12C=CC(C)(C3C(=O)NC(=O)C31)C1C3C(=O)NC(=O)C3C12 (stereo unspecified),/,2,/,-16,/
COC(=O)[C@]12CCCCC=C1N(Cc1cccc3ccccc13)C(=O)[C@H](CC(=O)N1CCN(C(=O)C3CC3)CC1)C2,/,8,/,25,/
COCc1ccc(C(=O)N(C)CC2CCCN(CCc3ccc(OC)cc3)C2)o1 (stereo unspecified),-22,0,52*,-35,-5
COc1ccccc1OCC(=O)Nc1nc(-c2ccc(S(=O)(=O)N3CCOCC3)cc2)cs1,-6,18,-4,36,-1
CC(C)C(=O)Nc1ccc(N2CCOCC2)c(S(=O)(=O)Nc2ccccc2Cl)c1,-4,25,9,53*,1
Cc1cc(N2CCN(CC(C)(C)O)C[C@@H]2C)ccc1N1CCN(Cc2ccccc2)[C@H](C)C1,/,-1,/,0,/
CC(C)CN1Cc2ccccc2Oc2cc(Br)ccc2S1(=O)=O,16,32,-11,-18,29*
COc1ccccc1CNC(=O)Nc1nc(C(N)CCc2ccccc2)cs1 (stereo unspecified),7,24,-14,34,-2
CC(O)CN(CC(C)O)c1ccc2c(c1)Cc1cc([N+](=O)[O-])ccc1-2 (stereo unspecified),-29,93*,71*,79*,134*
CC(=NO)C1CCC2C3CCC4=CC(=NO)CCC4(C)C3C(=O)CC12C (stereo unspecified),-4,3,-12,8,-4
C[C@@H](NC(=O)[C@@H]1CCCN1C(=O)[C@@H]1CCCN1C(=O)c1ccccc1)c1ccccc1,/,0,/,-16,/
CCOC(=O)CC1C(=O)NCCN1C(=O)c1cccc(OC)c1 (stereo unspecified),-14,-1,28*,3,-2
SMILES,CHRM1 PAM,TAAR1 agonist,CHRM1 antagonist,TAAR1 antag,CHRM1 agonist
CCOc1ccccc1N1CCN(C/C=C/c2ccc(N(C)C)cc2)CC1,0,37*,0,-9,-5
CCC(=O)Nc1ccc2c(c1)OC[C@@H](C)N(Cc1cccc(F)c1)C[C@@H](C)[C@@H](OC)CN(C)C2=O,/,0,/,-3,/
CCCCNc1c(-c2ccc(SC(C)CC)c(OC)c2)nc2ccc(C)cn12 (stereo unspecified),-22,9,44*,87*,-7
CC1=C(C(=O)N(C(C)C)C(C)C)CC(CC(=O)NCc2cccc3ccccc23)C(=O)N1Cc1ccc(C(C)(C)C)cc1 (stereo unspecified),10,1,-4,-3,0
O=C(NCc1ccc2c(c1)OCO2)c1ccc(CN2CCc3ccccc3C2)cc1,-20,8,32*,3,-6
CCOC(=O)[C@]12CCCC=C1N(CCc1ccc(OC)c(OC)c1)C(=O)[C@H](CC(=O)NCC13CC4CC(CC(C4)C1)C3)C2,/,-2,/,4,/
CCCC(=O)N1CCC1(C)C(=O)NS(=O)(=O)c1cc2c(cc1C)CCCS2(=O)=O (stereo unspecified),-5,2,0,-17,-3
CCN1CCN(c2c(Cl)cccc2NC(=O)c2ccc([N+](=O)[O-])o2)CC1,-22,1,43*,-20,-7
COC(=O)c1sc(-c2ccc(C(C)(C)C)cc2)cc1NC(=O)COCC(=O)O,1,9,-10,50*,-1
COc1ccc(CN(C)C(=O)c2cc(-c3ccccc3)nc3ccc(C)cc23)c(OC)c1OC,-9,4,31,63*,-2
CN(C)c1nc(N2CCN(c3ccc(F)cc3)CC2)c(C#N)c(=O)o1,17,-1,-15,8,-1
O=C(COC(=O)c1ccc(F)c(S(=O)(=O)N2CCOCC2)c1)NCCc1ccccc1,27*,0,-29,-4,1
O=C(COc1ccccc1)Nc1cccc(-c2nc3ccccc3[nH]2)c1,-11,9,11,49*,-1
COc1ccccc1Cc1c(-c2ccco2)nc2cc(C)c(Br)c(C)n12,/,0,/,-8,/
CCCCN(Cc1ccccc1)S(=O)(=O)c1ccc2[nH]c(=O)oc2c1,-4,13,14,49*,-3
CCOc1ccc(NC(=O)CN2C(=O)c3cccc4cccc2c34)cc1,/,-1,/,-20,/
O=c1c(O)c(-c2ccc(O)cc2)oc2cc(O)cc(O)c12,15,24,-7,-55,19*
CNc1nc(Nc2ccc(C)cc2C)c2sccc2n1,-4,20,-9,13,9
Cc1c(NC(=O)c2cccc(NC(=O)COc3cccc(Br)c3)c2)c(=O)n(-c2ccccc2)n1C,-12,16,7,37,-3

# Screening results (PubChem BioAssay)
